Measured values as given in ChEMBL document CHEMBL1124186, “Synthesis and evaluation of tylosin-related macrolides modified at the aldehyde function: a new series of orally effective antibiotics” (1988).
In brackets after ≈: the same amount, converted by molar mass.

What was measured:
Enterococcus faecium = experiment: In vitro antimicrobial activity against Streptococcus faecium X66; format: functional, streptococcus fae-cium
Streptococcus pyogenes [1] = experiment: In vivo effective dose against experimental infections in rodent caused by Streptococcus pyogenes C203 when administered orally; format: functional; conditions: po
Streptococcus pneumoniae = experiment: In vitro antimicrobial activity against Streptococcus pneumoniae; format: functional
Staphylococcus aureus = experiment: In vitro antimicrobial activity against Staphylococcus aureus X1; format: functional
Haemophilus influenzae = experiment: In vitro antimicrobial activity against Haemophilus influenzae.; format: functional
Streptococcus pyogenes [2] = experiment: Effective dose against Streptococcus pyogenes C203 when administered sc; format: functional
In short: (§1)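 Mouse protection test: infected mice were dosed twice, at 1 and 5 h postinfection, either subcutaneously or orally. […] The result is expressed as ED50 in mg/kg × 2.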

Streptococcus pyogenes [3] = experiment: Antimicrobial activity against Streptococcus pyogenes C203; format: functional
Streptococcus pyogenes [4] = experiment: In vitro antimicrobial activity against Streptococcus pyogenes C203; format: functional
[5] = tested on: Staphylococcus epidermidis; experiment: In vitro antimicrobial activity against Staphylococcus epidermidis EPI1; format: functional
Streptococcus pyogenes [6] = experiment: In vivo effective dose against experimental infections in rodent caused by Streptococcus pyogenes C203 when administered sc; format: functional
Streptococcus pyogenes [7] = experiment: Effective dose against Streptococcus pyogenes C203 when administered orally; format: functional; conditions: po; in short: as §1

## CC[C@H]1OC(=O)C[C@@H](O)[C@H](C)[C@@H](O[C@@H]2O[C@H](C)[C@@H](O)[C@H](N(C)C)[C@H]2O)[C@@H](C)C[C@@H](C)C(=O)/C=C/C(C)=C/[C@@H]1CO[C@@H]1O[C@H](C)[C@@H](O)[C@@H](OC)[C@H]1OC
Enterococcus faecium
  MIC: 8 µg/mL (≈ 10.8 µM)
Streptococcus pyogenes [1]
  ED50: 8 mg/kg
Streptococcus pneumoniae
  MIC: 2 µg/mL (≈ 2.69 µM)
Staphylococcus aureus
  MIC: 0.25 µg/mL (≈ 0.336 µM)
Haemophilus influenzae
  MIC: 8 µg/mL (≈ 10.8 µM)
Streptococcus pyogenes [2]
  ED50: 0.25 mg/kg
Streptococcus pyogenes [3]
  MIC: 8 µg/mL (≈ 10.8 µM)
Streptococcus pyogenes [4]
  MIC: 0.25 µg/mL (≈ 0.336 µM)
[5]
  MIC: 0.25 µg/mL (≈ 0.336 µM)
Streptococcus pyogenes [6]
  ED50: 1.6 mg/kg
Streptococcus pyogenes [7]
  ED50: 1.6 mg/kg
